Experimental data gathered from unrelated publications.
Each line is one published result; the experiments were not run side by side.
Target: Calcium/calmodulin-dependent protein kinase type II subunit gamma (CAMK2G, Homo sapiens, UniProt Q13555)

Compound	read-out	action	method	tested at	setting	quantity	value
CC#CC(=O)N1CCC[C@H]1c1nc(-c2ccc(C(=O)Nc3ccccn3)cc2)c2c(N)nccn12	enzyme activity	inhibitor		1 µM		inhibition	0%
CCCCC(=O)Nc1ccc(-c2ccc3ncn(CCC)c(=O)c3c2)cn1	binding		competition with immobilised ligand	0.5 µM		remaining binding	100%
C[C@H]1CC[C@H](n2c3cnccc3c3cnc(Nc4ccc5c(n4)CCN(C(=O)CO)C5)nc32)CC1	binding			1 µM		remaining binding	40%
CO[C@@H]1[C@H](N(C)C(=O)c2ccccc2)C[C@H]2O[C@]1(C)n1c3ccccc3c3c4c(c5c6ccccc6n2c5c31)C(=O)NC4	enzyme activity	inhibitor		1 µM		inhibition	90%
CN1CCN(C(=O)c2ccc(NC(=O)Nc3ccc(N(C)c4ccnc(Nc5ccc(CS(C)(=O)=O)cc5)n4)cc3)cc2)CC1	binding			1 µM		remaining binding	100%
C1=C/COCc2cc(ccc2OCCN2CCCC2)Nc2nccc(n2)-c2cccc(c2)COC/1	binding			0.1 µM		remaining binding	89%
Cc1cc(O)c(-c2ccc([C@@H](C)CN(C)C)cc2)c2c1[nH]c(=O)c1sccc12	cell-free assay	inhibitor		0.1 µM	lysate	inhibition	-11.1%
CC(C)S(=O)(=O)c1ccc2nccc(Nc3ccc4sc(C5CCCC5)nc4c3)c2c1	enzyme activity	inhibitor		1 µM		activity vs control	104%
